Reference: paper PMC2749063 (Current eye research, 2009)
Entries after “also recorded” stand apart in the source; their conditions may differ. Like-named read-outs stand apart in the source and are kept apart here. Ends that are not written are not given here.

Experiments:
Ad3 = experiment: Direct viral time kill assay, Ad3; type: cell-based, adenovirus; settings: Ad3, 500 μg/ml peptide, 4 hours; ANOVA p = 0.008
How it was run: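 Ad3 reference strain grown in A549 cells. Peptide stock in sterile water, diluted in tryptone-saline (pH 5.5). Final mix: 500 μg/ml peptide with ~10⁴ PFU/ml virus, or tryptone-saline control, at 37°C. At 1 and 4 h, aliquots diluted in ice-cold medium with 10% FBS, then plated on A549 monolayers (37°C, 5% CO₂). After 8-9 days, gentian violet-stained plaques counted as PFU/ml. Log₁₀ titers by ANOVA/Fisher; 7 repeats.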

Ad5 [1] = experiment: Direct viral time kill assay, Ad5; type: cell-based, adenovirus; settings: Ad5, 500 μg/ml peptide; for inhibition of Ad5 vs tryptone-saline control (in words): 4 hours, ANOVA p < 0.001
How it was run: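 Ad5 clinical isolate grown in A549 cells. Peptide stock in sterile water, diluted in tryptone-saline (pH 5.5); mixed with virus to 500 μg/ml final, ~10⁴ PFU/ml; 37°C water bath. Aliquot at 1 h quenched in ice-cold medium with 10% FBS, diluted, plated on A549 monolayers (37°C, 5% CO₂). Gentian violet stain at 7 days, plaques counted, titer as PFU/ml; 7 repeats; log₁₀ ANOVA, Fisher comparisons.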

Ad5 [2] = experiment: Increasing Concentration Direct Inhibition Assay, Ad5; type: cell-based, adenovirus
HSV-1 [3] = experiment: Increasing Concentration Direct Inhibition Assay, HSV-1; type: cell-based, herpes simplex virus type 1
How it was run: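 HSV-1 McKrae strain, grown in Vero cells. Virus incubated with test compound at a range of concentrations in tryptone-saline. Titers were determined by plaque assay. Each concentration has its own tryptone-saline control. Log reduction is the mean titer difference between treated virus and that control.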

Ad5 [4] = experiment: TOTO-1 assay, Ad5 capsid integrity; design: species or system adenovirus; settings: 5 hours at 37°C; for TOTO-1 fluorescence / Ad5 capsid integrity (in words): Ad5, peptide 10-500 μg/ml
HSV-1 [5] = experiment: TOTO-1 assay, HSV-1 envelope/capsid integrity; design: species or system herpes simplex virus type 1; settings: 5 hours at 37°C
How it was run: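 HSV-1 McKrae grown in Vero cells. Test compound (2-500 μg/ml) incubated with or without virus (~5 × 10⁴ PFU/ml), 5 h, 37°C. Mixture added to 120 nM TOTO-1 in tryptone-saline pH 8.0; fluorescence read at 485/20 nm excitation, 516/20 nm emission. Signal = raw minus peptide- and virus-derived fluorescence; adenovirus DNA standards. Run in duplicate; repeated at least twice on different days.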

bacteria = settings: cited from earlier work

## NQGRHFCGGALIHARFVMTAASCFQ (cysteine pairing not given here) [Peptide A]
Ad3
  inhibition of Ad3 vs tryptone-saline control (in words): statistically-significant reduction in viral titers
Ad5 [1]; 1 hour incubation, data not shown
  inhibition of Ad5 at 1 hour (in words): significantly inhibited
Ad5 [1]
  inhibition of Ad5 vs tryptone-saline control (in words): significantly greater inhibitory activity than the tryptone-saline control
Ad5 [2]; Ad5, 4 hours incubation
  initial inhibitory concentration: 50 µg/mL
Ad5 [2]; Ad5, peptide above 100 μg/ml (up to 750 μg/ml), 4 hours incubation
  inhibitory effect (log reduction of viral titers) above 100 μg/ml: ~2 log reductions
HSV-1 [3]; HSV-1, 4 hours incubation
  initial inhibitory concentration: 50 µg/mL
HSV-1 [3]; HSV-1, peptide above 100 μg/ml (up to 750 μg/ml), 4 hours incubation
  inhibitory effect (log reduction of viral titers) above 100 μg/ml: ~2 log reductions
Ad5 [4]; Ad5, peptide 500 μg/ml, 120 nM TOTO-1
  increase in TOTO-1 fluorescence: 65-85%
Ad5 [4]
  TOTO-1 fluorescence / Ad5 capsid integrity (in words): dose-dependent increase in TOTO-1 fluorescence
HSV-1 [5]; HSV-1, peptide 10 to 100 μg/ml
  TOTO-1 fluorescence with HSV-1 between 10 and 100 μg/ml (in words): no increase in fluorescence
HSV-1 [5]; HSV-1, peptide 100 to 500 μg/ml
  TOTO-1 fluorescence with HSV-1 from 100 to 500 μg/ml (in words): increasing fluorescence

## NQGRHFSGGALIHARFVMTAASCFQ [Peptide B]
Ad3
  inhibition of Ad3 vs tryptone-saline control (in words): statistically-significant reduction in viral titers
Ad5 [1]
  inhibition of Ad5 vs tryptone-saline control (in words): significantly greater inhibitory activity than the tryptone-saline control

## Asn-Gln-------------Gly-Arg-His-Phe-Ser-Gly-Gly-Ala-Leu-Ile-His-Ala-Arg-Phe-Val-Met-Thr-Ala-Ala-Ser-Ser-Phe-Gln [Peptide D]
Ad3
  inhibition of Ad3 vs tryptone-saline control (in words): statistically-significant reduction in viral titers
bacteria; ref Previous studies
  antibacterial activity (in words): inactive

## IQSPAGQSRCGGFLVREDFVLTAAHCWG (cysteine pairing not given here) [Cathepsin G20-47 peptide, reference compound]
Ad5 [4]
  TOTO-1 fluorescence / Ad5 capsid integrity (in words): minimal fluorescence; also recorded: no disruptive effect on Ad5 capsid integrity
bacteria
  antibacterial activity (in words): negligible antibacterial activity

## Asn-Gln-------------Gly-Arg-His-Phe-Cys-Gly-Gly-Ala-Leu-Ile-His-Ala-Arg-Phe-Val-Met-Thr-Ala-Ala-Ser-Ser-Phe-Gln [Peptide C]
Ad3
  inhibition of Ad3 vs tryptone-saline control (in words): statistically-significant reduction in viral titers
